Laboratory results from ChEMBL document CHEMBL1759833, “Synthesis and biological evaluation of some 4-functionalized-pyrazoles as antimicrobial agents” (2011).
In brackets after ≈: the same amount, converted by molar mass.

Assays:
Assay type in all cases: functional
Bacillus subtilis [1] = assay: Antibacterial activity against Bacillus subtilis MTCC 121 for 24 hrs by macrodilution method; conditions: MTCC 121, 24 h
Method in brief: (§1)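 MIC by NCCLS macrodilution tube method. Tubes were inoculated with bacteria at 1.5 × 10⁸ cfu/mL and incubated at 37 °C for 24 h. Turbidity was scored visually. Ciprofloxacin served as control.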

Aspergillus flavus = assay: Antifungal activity against Aspergillus flavus MTCC 871 assessed as inhibition of mycelial growth for 7 days by poisoned food method
Method in brief: (§2)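 Poisoned food method. Compound at 4.0 mg/mL in DMSO was mixed into agar, poured and solidified at room temperature. Each plate was inoculated centrally with an 8 mm plug from an actively growing colony and incubated at 25 °C for 7 days. Colony diameter was converted to percent mycelial inhibition, in triplicate. Controls were DMSO (negative) and fluconazole (positive).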

Staphylococcus aureus [2] = assay: Antibacterial activity against Staphylococcus aureus MTCC 96 for 24 hrs by agar diffusion method
Method in brief: (§3)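 Agar well diffusion on Mueller Hinton agar plates swabbed with bacterial suspension of approx. 1.5 × 10⁸ cfu/mL. 8 mm wells were loaded with compound at 4.0 mg/mL in DMSO. Plates were incubated 37 °C for 24 h. Read-out was inhibition zone diameter in mm, including the 8 mm well, as mean of three replicates. Controls were DMSO (negative) and ciprofloxacin (positive).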

Staphylococcus aureus [3] = assay: Antibacterial activity against Staphylococcus aureus MTCC 96 for 24 hrs by macrodilution method; conditions: MTCC 96, 24 h; method in brief: as §1
Aspergillus niger = assay: Antifungal activity against Aspergillus niger MTCC 282 assessed as inhibition of mycelial growth for 7 days by poisoned food method; method in brief: as §2
Bacillus subtilis [4] = assay: Antibacterial activity against Bacillus subtilis MTCC 121 for 24 hrs by agar diffusion method; method in brief: as §3

Structure (SMILES)	MIC (Bacillus subtilis [1])	inhibition (INH) (Aspergillus flavus)	diameter of the inhibition zone (DIZ) (Staphylococcus aureus [2])	MIC (Staphylococcus aureus [3])	inhibition (INH) (Aspergillus niger)	diameter of the inhibition zone (DIZ) (Bacillus subtilis [4])
NS(=O)(=O)c1ccc(-n2cc(C(=O)O)c(-c3ccccc3)n2)cc1	128 µg/mL (≈ 373 µM)	55.5%	15.3 mm	128 µg/mL (≈ 373 µM)	50%	16.6 mm
Cc1ccc(-c2nn(-c3ccc(S(N)(=O)=O)cc3)cc2C(=O)O)cc1	64 µg/mL (≈ 179 µM)	51.1%	14.6 mm	> 128 µg/mL	46.6%	17.3 mm
COc1ccc(-c2nn(-c3ccc(S(N)(=O)=O)cc3)cc2C(=O)O)cc1	64 µg/mL (≈ 171 µM)	44.4%	15.6 mm	128 µg/mL (≈ 343 µM)	44.4%	17 mm
NS(=O)(=O)c1ccc(-n2cc(C(=O)O)c(-c3ccc(F)cc3)n2)cc1	64 µg/mL (≈ 177 µM)	48.8%	15 mm	128 µg/mL (≈ 354 µM)	52.5%	18.6 mm
NS(=O)(=O)c1ccc(-n2cc(C(=O)O)c(-c3ccc(Cl)cc3)n2)cc1	32 µg/mL (≈ 84.7 µM)	44.4%	18.6 mm	64 µg/mL (≈ 169 µM)	45.5%	21.6 mm
NC(=S)c1cn(-c2ccc(S(N)(=O)=O)cc2)nc1-c1ccc(F)cc1	128 µg/mL (≈ 340 µM)	61.1%	17.6 mm	64 µg/mL (≈ 170 µM)	44.4%	15.3 mm
NC(=S)c1cn(-c2ccc(S(N)(=O)=O)cc2)nc1-c1ccc(Cl)cc1	> 128 µg/mL	52.5%	18.3 mm	64 µg/mL (≈ 163 µM)	50%	14.6 mm
NC(=S)c1cn(-c2ccc(S(N)(=O)=O)cc2)nc1-c1ccc(Br)cc1	64 µg/mL (≈ 146 µM)	51.1%	21.6 mm	32 µg/mL (≈ 73.2 µM)	44.4%	18.3 mm
NC(=S)c1cn(-c2ccc(S(N)(=O)=O)cc2)nc1-c1cccs1	64 µg/mL (≈ 176 µM)	55.5%	20.3 mm	64 µg/mL (≈ 176 µM)	61.1%	17.6 mm
NS(=O)(=O)c1ccc(-n2cc(C(=O)O)c(-c3ccc(Br)cc3)n2)cc1	> 128 µg/mL	45.5%	15.6 mm	128 µg/mL (≈ 303 µM)	51.1%	14.3 mm
NS(=O)(=O)c1ccc(-n2cc(C(=O)O)c(-c3ccc([N+](=O)[O-])cc3)n2)cc1	128 µg/mL (≈ 330 µM)	57.7%	14.6 mm	> 128 µg/mL	61.1%	15 mm
NS(=O)(=O)c1ccc(-n2cc(C(=O)O)c(-c3cccs3)n2)cc1	128 µg/mL (≈ 366 µM)	55.5%	18.6 mm	64 µg/mL (≈ 183 µM)	57.7%	15.6 mm
NC(=S)c1cn(-c2ccc(S(N)(=O)=O)cc2)nc1-c1ccccc1	128 µg/mL (≈ 357 µM)	53.3%	15.3 mm	128 µg/mL (≈ 357 µM)	50%	15 mm
Cc1ccc(-c2nn(-c3ccc(S(N)(=O)=O)cc3)cc2C(N)=S)cc1	128 µg/mL (≈ 344 µM)	51.1%	21.6 mm	32 µg/mL (≈ 85.9 µM)	44.4%	16.3 mm
COc1ccc(-c2nn(-c3ccc(S(N)(=O)=O)cc3)cc2C(N)=S)cc1	128 µg/mL (≈ 329 µM)	57.7%	16.6 mm	128 µg/mL (≈ 329 µM)	55.5%	15.6 mm
O=C(O)c1cn(C2CC2)c2cc(N3CCNCC3)c(F)cc2c1=O [CIPROFLOXACIN]	5 µg/mL (≈ 15.1 µM)		27.6 mm	5 µg/mL (≈ 15.1 µM)		26.3 mm
OC(Cn1cncn1)(Cn1cncn1)c1ccc(F)cc1F [FLUCONAZOLE]		74.6%			75.3%	
